We go through nine compounds from ChEMBL document CHEMBL1121742, “Synthesis and antibacterial activity of some ester, amides, and hydrazides of 3-carboxyrifamycin S. Relationship between structure and activity of ansamycins” (1981).

By MIC is commonly meant the smallest concentration in the dilution series that meets the test's criterion for growth inhibition.

Experiment [1] concerns Escherichia coli. In words: Minimum inhibitory concentration of compound tested for antibacterial activity against Escherichia coli ML/35. It is filed as functional. The essentials:
(§1)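 MIC by serial dilution in liquid medium in test tubes. Medium was brain-heart infusion and the inoculum was 10⁶ cells/mL. Tubes were incubated at 35 °C for 24 h. MIC was taken as the lowest antibiotic concentration preventing visible growth.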

Experiment [2] concerns Klebsiella pneumoniae. In words: Minimum inhibitory concentration of compound tested for antibacterial activity against Klebsiella pneumoniae ottaviani. The class given is functional. The essentials:
as §1

The next experiment deals with Salmonella paratyphi. In words: Minimum inhibitory concentration of compound tested for antibacterial activity against Salmonella paratyphi BO 248 K(Sclavo). The class given is functional, Salmonella enterica subsp. enterica serovar Paratyphi A. The following applies: Salmonella enterica.
A further experiment has as its system Staphylococcus aureus. The experiment is described as follows: Minimum inhibitory concentration of compound tested for antibacterial activity against Staphylococcus aureus 209 P(FDA). It is filed as functional. Put shortly:
as §1

In experiment [3] the test system is Escherichia coli. The experiment is described as follows: Minimum inhibitory concentration of compound tested for antibacterial activity against Escherichia coli ML/35; 25-50. The class given is functional. The essentials:
as §1

Experiment [4] relates to Klebsiella pneumoniae. The experiment is described as follows: Minimum inhibitory concentration of compound tested for antibacterial activity against Klebsiella pneumoniae ottaviani; 25-50. The class given is functional. The essentials: as §1

SMILES strings stand for the structures. ≈ marks a conversion by molar mass, not a printed value.

Regarding `COC1/C=C/OC2(C)Oc3c(C)c(O)c4c(c3C2=O)C(=O)C(C(=O)NN(C)C)=C(NC(=O)/C(C)=C\C=C\C(C)C(O)C(C)C(O)C(C)C(OC(C)=O)C1C)C4=O` (stereo unspecified), the MIC against Escherichia coli [1] is more than 50 µg/mL; with Klebsiella pneumoniae [2], more than 50 µg/mL; against Salmonella paratyphi, more than 50 µg/mL; against Staphylococcus aureus it was less than 0.005 µg/mL.

On to `COC1/C=C/OC2(C)Oc3c(C)c(O)c4c(c3C2=O)C(=O)C(C(=O)N2CCN(C)CC2)=C(NC(=O)/C(C)=C\C=C\C(C)C(O)C(C)C(O)C(C)C(OC(C)=O)C1C)C4=O` (stereo unspecified), for which the MIC in the experiment with Escherichia coli [1] is more than 50 µg/mL; in the experiment with Klebsiella pneumoniae [2] it was more than 50 µg/mL; in the experiment on Salmonella paratyphi, more than 50 µg/mL; in the experiment with Staphylococcus aureus, 0.1 µg/mL (≈ 0.122 µM).

Take `COC(=O)C1=C2NC(=O)/C(C)=C\C=C\C(C)C(O)C(C)C(O)C(C)C(OC(C)=O)C(C)C(OC)/C=C/OC3(C)Oc4c(C)c(O)c(c(c4C3=O)C1=O)C2=O` (stereo unspecified): the minimum inhibitory concentration (MIC) was 25 µg/mL (≈ 33.2 µM) with Escherichia coli [3], 25 µg/mL (≈ 33.2 µM) against Klebsiella pneumoniae [4], approximately 50 µg/mL (≈ 66.3 µM) in the experiment on Salmonella paratyphi and 0.05 µg/mL (≈ 0.0663 µM) with Staphylococcus aureus.

Consider `COC1/C=C/OC2(C)Oc3c(C)c(O)c4c(c3C2=O)C(=O)C(C(=O)OCC(O)CO)=C(NC(=O)/C(C)=C\C=C\C(C)C(O)C(C)C(O)C(C)C(OC(C)=O)C1C)C4=O` (stereo unspecified), for which the minimal inhibitory concentration (MIC) in the experiment on Escherichia coli [1] was more than 50 µg/mL; with Klebsiella pneumoniae [2], more than 50 µg/mL; against Salmonella paratyphi, more than 50 µg/mL; against Staphylococcus aureus, approximately 0.5 µg/mL (≈ 0.614 µM).

For the compound `CO[C@H]1/C=C/O[C@@]2(C)Oc3c(C)c(O)c4c(O)c(cc(O)c4c3C2=O)NC(=O)/C(C)=C\C=C\[C@H](C)[C@H](O)[C@@H](C)[C@@H](O)[C@@H](C)[C@H](OC(C)=O)[C@@H]1C` [RIFAMYCIN], the minimal inhibitory concentration (MIC) with Escherichia coli [1] was 100 µg/mL (≈ 143 µM); with Klebsiella pneumoniae [2], 100 µg/mL (≈ 143 µM); against Salmonella paratyphi it was 100 µg/mL (≈ 143 µM); against Staphylococcus aureus, less than 0.005 µg/mL.

With `COC1/C=C/OC2(C)Oc3c(C)c(O)c4c(c3C2=O)C(=O)C(C(=O)Nc2ccc(Br)cc2)=C(NC(=O)/C(C)=C\C=C\C(C)C(O)C(C)C(O)C(C)C(OC(C)=O)C1C)C4=O` (stereo unspecified), the MIC is more than 50 µg/mL in the experiment with Escherichia coli [1], more than 50 µg/mL in the experiment with Klebsiella pneumoniae [2], more than 50 µg/mL in the experiment with Salmonella paratyphi and 0.1 µg/mL (≈ 0.112 µM) against Staphylococcus aureus.

With `COC1/C=C/OC2(C)Oc3c(C)c(O)c4c(c3C2=O)C(=O)C(C(=O)N(C)N2CCCCC2)=C(NC(=O)/C(C)=C\C=C\C(C)C(O)C(C)C(O)C(C)C(OC(C)=O)C1C)C4=O` (stereo unspecified), the MIC with Escherichia coli [1] is more than 50 µg/mL; in the experiment with Klebsiella pneumoniae [2], more than 50 µg/mL; in the experiment on Salmonella paratyphi it was more than 50 µg/mL; in the experiment on Staphylococcus aureus it was approximately 0.03 µg/mL (≈ 0.0359 µM).

Take `COC1/C=C/OC2(C)Oc3c(C)c(O)c4c(c3C2=O)C(=O)C(C(=O)N(C)C)=C(NC(=O)/C(C)=C\C=C\C(C)C(O)C(C)C(O)C(C)C(OC(C)=O)C1C)C4=O` (stereo unspecified): the minimum inhibitory concentration (MIC) against Escherichia coli [1] is more than 50 µg/mL; against Klebsiella pneumoniae [2] it was more than 50 µg/mL; in the experiment with Salmonella paratyphi, more than 50 µg/mL; in the experiment with Staphylococcus aureus, 0.025 µg/mL (≈ 0.0326 µM).

For `CO[C@H]1/C=C/O[C@@]2(C)Oc3c(C)c(O)c4c(O)c(c(/C=N/N5CCN(C)CC5)c(O)c4c3C2=O)NC(=O)/C(C)=C\C=C\[C@H](C)[C@H](O)[C@@H](C)[C@@H](O)[C@@H](C)[C@H](OC(C)=O)[C@@H]1C` [RIFAMPIN], the MIC against Escherichia coli [1] was 6 µg/mL (≈ 7.29 µM); against Klebsiella pneumoniae [2], 25 µg/mL (≈ 30.4 µM); with Salmonella paratyphi, 12 µg/mL (≈ 14.6 µM); with Staphylococcus aureus, approximately 0.025 µg/mL (≈ 0.0304 µM).
